Measured values as given in ChEMBL document CHEMBL1155674, “New isomalabaricane triterpenes from the marine sponge Stelletta globostellata that induce morphological changes in rat fibroblasts” (J Nat Prod, 2000).
Calls of active or inactive are those of the source. The calls are words filed in the database; no cut-off is given here.

Key:
[1] = Cytotoxicity against rat 3Y1 cells after 72 hrs by MTT assay; type: cell-based
How it was run: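 3Y1 rat embryonic fibroblasts (B clone 1-6) in DMEM with 10% fetal calf serum were seeded at 300 cells/well and incubated 24 h. Samples were added, then plates were held 72 h at 37 °C. MTT (5 mg/mL in Ca/Mg-free PBS) was added for 4 h, formazan was dissolved in DMSO, and absorbance was read at 540 nm to give GI50.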

P388 [2] = experiment: Cytotoxicity against mouse P388 cells by MTT assay; type: functional
[3] = Cytotoxicity against rat 3Y1 cells at 18 uM after 72 hrs by MTT assay; type: cell-based; details: 3y1, 72 h
P388 [4] = experiment: Cytotoxicity against mouse P388 cells at 18 uM by MTT assay; type: functional, cell-based
Staphylococcus aureus = experiment: Antimicrobial activity against Staphylococcus aureus at 100 ug/disk; type: functional, organism-based
3Y1 cell line = experiment: Induction of morphological changes in rat 3Y1 cells assessed as lost pseudopodia at 0.2 uM before washing; type: functional, cell-based
How it was run: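 3Y1 B clone 1-6 fibroblasts, kept subconfluent in DMEM/10% fetal calf serum at 37 °C under 5% CO2, were seeded at 2 × 10⁴ cells/mL and incubated 24 h. Samples in MeOH were added. Morphology was checked by phase-contrast microscopy at 1, 5 and 24 h and on day 5. Some cultures were washed with fresh medium to test reversibility.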

Candida albicans = experiment: Antimicrobial activity against Candida albicans at 100 ug/disk; type: functional, organism-based
Bacillus subtilis = experiment: Antimicrobial activity against Bacillus subtilis at 100 ug/disk; type: functional, organism-based
Pseudomonas aeruginosa = experiment: Antimicrobial activity against Pseudomonas aeruginosa at 100 ug/disk; type: functional, organism-based
Penicillium chrysogenum = experiment: Antimicrobial activity against Penicillium chrysogenum at 100 ug/disk; type: functional, organism-based
Escherichia coli = experiment: Antimicrobial activity against Escherichia coli at 100 ug/disk; type: functional, organism-based
Umbelopsis ramanniana = experiment: Antimicrobial activity against Mortierella ramanniana at 100 ug/disk; type: functional, organism-based
[5] = Induction of cell death in rat 3Y1 cells at 0.2 uM after 5 days without washing; details: 3y1, 120 h
[6] = Induction of cell death in rat 3Y1 cells at 0.2 uM after 5 days after washing; type: cell-based; details: 3y1, 120 h

Row | Structure (SMILES) | GI50 at 72 h [1] | GI50 (P388 [2]) | Activity [3] | Activity (P388 [4]) | Activity (Staphylococcus aureus) | Activity (3Y1 cell line) | Activity (Candida albicans) | Activity (Bacillus subtilis) | Activity (Pseudomonas aeruginosa) | Activity (Penicillium chrysogenum) | Activity (Escherichia coli) | Activity (Umbelopsis ramanniana) | Activity [5] | Activity [6]
1 | CC(=O)O[C@H]1C[C@H]2[C@@]3(C)CC[C@H](OC(C)=O)C(C)(C)[C@@H]3CC[C@]2(C)/C1=C(C)/C=C/C=C(\C)[C@H](CC=C(C)C)OC(C)=O | 1300 nM | 1600 nM |  |  |  |  |  |  |  |  |  |  |  | 
2 | CC(=O)O[C@@H]1CC[C@@]2(C)[C@@H](CC[C@]3(C)/C(=C(\C)C(=O)/C=C/C(C)=C/C=C/C(C)(C)O)C(=O)C[C@@H]23)[C@@]1(C)C(=O)[O-].[Na+] [GLOBOSTELLATIC ACID A] |  |  | Non-toxic | Not toxic |  |  |  |  |  |  |  |  |  | 
3 | CC(C)=CCC/C(C)=C/C=C/C(C)=C1\C(=O)C[C@H]2[C@@]3(C)CC[C@H](O)[C@](C)(CO)[C@@H]3CC[C@]12C | 60 nM | 190 nM |  |  | inactive | Active | inactive | inactive | inactive | inactive | inactive | inactive | Active | 
4 | CC(=O)O[C@H]1CC[C@@]2(C)[C@@H](CC[C@]3(C)/C(=C(C)/C=C/C=C(\C)[C@@H](O)CC=C(C)C)C(=O)C[C@@H]23)C1(C)C [STELLIFERIN A] | 34 nM | 21 nM |  |  | inactive | Active | inactive | inactive | inactive | inactive | inactive | inactive | Active | 
5 | CC(=O)O[C@@H]1CC[C@@]2(C)[C@@H](CC[C@]3(C)/C(=C(C)/C=C/C=C(\C)[C@@H](O)CC=C(C)C)C(=O)C[C@@H]23)[C@@]1(C)CO | 46 nM | 180 nM |  |  | inactive | Active | inactive | inactive | inactive | inactive | inactive | inactive |  | Active
6 | CC(C)=CCC/C(C)=C/C=C/C(C)=C1\C(=O)C[C@H]2[C@@]3(C)CC[C@H](O)C(C)(C)[C@@H]3CC[C@]12C [STELLIFERIN D] | 18 nM | 24 nM |  |  | inactive | Active | inactive | inactive | inactive | inactive | inactive | inactive | Active | 
7 | CC(=O)O[C@@H](CC=C(C)C)/C(C)=C/C=C/C(C)=C1\C(=O)C[C@H]2[C@@]3(C)CC[C@@H](OC(C)=O)[C@](C)(CO)[C@@H]3CC[C@]12C | 52 nM | 160 nM |  |  | inactive | Active | inactive | inactive | inactive | inactive | inactive | inactive |  | Active
8 | COc1cccc2c1C(=O)c1c(O)c3c(c(O)c1C2=O)C[C@@](O)(C(=O)CO)C[C@@H]3O[C@H]1C[C@H](N)[C@H](O)[C@H](C)O1 [DOXORUBICIN] | 3.8 nM | 12 nM |  |  |  |  |  |  |  |  |  |  |  | 
